Screens from PubChem.
The list is not random: actives were taken first. Their share in the collection is about 3.2%.
Hck-Nef inh: human Hck-Nef kinase inhibition; P08631; Recombinant Hck-YEEI plus Nef, Z-Lyte FRET kinase assay; inhibition, % at 20 µM; 220,000 tested, 0.68% active; AID 463187;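 active = Hck-Nef kinase inhibition above about 50%, limit read from the data; inactive = inhibition below that limit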
Target sequence (P08631 whole entry, looked up): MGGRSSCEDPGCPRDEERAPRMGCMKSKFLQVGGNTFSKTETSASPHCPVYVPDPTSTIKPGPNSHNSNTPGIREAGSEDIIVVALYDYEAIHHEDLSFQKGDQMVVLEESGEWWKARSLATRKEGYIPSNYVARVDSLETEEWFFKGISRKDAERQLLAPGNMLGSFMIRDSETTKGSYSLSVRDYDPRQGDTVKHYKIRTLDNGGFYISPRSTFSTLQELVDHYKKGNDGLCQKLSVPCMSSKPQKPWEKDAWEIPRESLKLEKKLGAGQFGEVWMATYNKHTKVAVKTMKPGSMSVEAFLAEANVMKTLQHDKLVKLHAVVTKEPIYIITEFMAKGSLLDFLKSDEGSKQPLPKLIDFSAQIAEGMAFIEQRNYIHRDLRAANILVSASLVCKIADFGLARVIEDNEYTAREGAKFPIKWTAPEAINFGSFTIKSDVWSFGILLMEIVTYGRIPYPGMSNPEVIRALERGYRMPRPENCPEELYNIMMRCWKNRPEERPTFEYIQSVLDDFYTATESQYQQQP
14-3-3 Bad inh: disrupts binding of bovine 14-3-3 zeta to phospho-Bad peptide | inhibition, % at 21.7 µM | 220,000 tested, 0.71% active | TR-FRET 14-3-3zeta/Dy647-pBad peptide displacement, 1 h | P63103;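 active = inhibition above about 70%, limit read from the data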
Bim-Mcl-1: inhibitors of Bim-Mcl-1 interaction, human | Q07820 | Bead-based flow cytometry, Bim peptide-Mcl-1 binding | inhibition, % at 10 µM | 190,000 tested, 0.1% active; in the data active = inhibition above about 40%
Mcl1-Noxa inh: disrupts binding of human Mcl-1 to Noxa peptide; Q07820; TR-FRET Mcl-1/Noxa peptide binding, 2 h; inhibition, % at 21.7 µM; 220,000 tested, 1.5% active;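 active = compounds that cut the protein-peptide binding signal by more than 50% relative to plate controls in a single-dose test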;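 note: His-tagged Mcl-1 with rhodamine Noxa BH3 peptide and terbium anti-His antibody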
Biofilm kill mix: mixture kills Candida albicans biofilm cells; 120,000 tested, 0.02% active; inhibition, % at 7.6 µM; C. albicans biofilm persisters + clotrimazole, fluorescence viability; primary screen in compound mixtures of four per well;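 note: compounds exposed to preformed 24 h biofilms for 48 h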
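Assay system: C. albicans biofilms / Medium: RPMI/MOPS medium, pH 7.0 / Schedule: biofilm formation 24 h, compound exposure 48 h, 37 °C / Measured by: Alamar Blue fluorescence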
Mcl1-Bid inh: Mcl-1/Bid interaction inhibition. Q07820. TR-FRET Mcl-1/Bid-Dy647 peptide binding, 1536-well. inhibition, % at 21.7 µM. 220,000 tested, 0.97% active;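 active = compounds that cut the binding signal by more than half at the single screening dose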;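 note: His-tagged Mcl-1 with europium anti-His antibody binding Bid BH3 peptide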
Numbers stand for hits; i = inactive; nt = not tested or not shown; [ ] = remark or other dose.

SMILES	Hck-Nef inh	14-3-3 Bad inh	Bim-Mcl-1	Mcl1-Noxa inh	Biofilm kill mix	Mcl1-Bid inh
Cn1cccc1/C=C1\SC(=Nc2ccc(O)cc2)NC1=O	i	i	nt	i	i	i
CC(C)CC(=O)Nc1ccnc(-c2ccncc2)n1	i	i	i	i	i	i
CCOC(=O)Cc1csc(NC(=O)CCNS(=O)(=O)c2ccc3c(c2)CCC(=O)N3)n1	i	i	i	i	nt	i
COC(=O)CCC(=O)N1CN2CN(C(=O)CCC(=O)OC)CC([N+](=O)[O-])(C2)C1	i	i	nt	i	i	i
CCN(CC)c1ccc(NC(=O)Cn2cc3c(n2)CCC(C)C3)c(C)c1 (stereo not drawn)	i	i	i	61	nt	i
NC(=O)c1ccc(C(F)(F)F)n(Cc2ccccc2Cl)c1=O	i	i	i	i	nt	i
Cc1c(C(C)(C(=O)O)c2c(C)n(C)c3ccccc23)c2ccccc2n1C	i	i	nt	i	i	i
Cc1ccccc1N1C(=O)C(Cc2ccc(F)cc2)S/C1=C(\C#N)C(N)=O (stereo not drawn)	i	i	nt	i	i	i
COc1ccc(CCNC(=O)c2ccc(C)s2)cc1OC	i	i	i	i	i	i
Cc1ccc(/C=C/c2nc3ccccc3s2)s1	i	78	i	i	nt	i
COc1cccc(C(=O)Nc2ccc(N(C)C)cc2)c1OC	i	i	i	65.1	nt	i
CCOC(=O)c1c(C)n(OCc2ccccc2)c2ccc3nonc3c12	i	i	i	i	nt	i
C=CCn1c(SCc2ccc(C#N)cc2)nnc1-c1ccccc1	i	i	i	i	nt	i
COc1ccc(O)c(N)c1	i	i	i	89.5	i	i
Cc1nc(COc2ccccc2Cl)sc1-c1ccnc(N)n1	i	i	nt	i	i	55
COCCCNC(=S)Nc1cccc(SC)c1	i	i	nt	i	i	i
C/C=C/c1ccc(OCCOc2cc(C=O)ccc2OC)c(OC)c1	i	i	i	i	i	i
COc1ccccc1NS(=O)(=O)c1ccc(Cl)c(NC(=S)NC(=O)C2CCCC2)c1	i	i	i	i	i	i
CC1(C)CN=c2s/c(=C\c3ccc(Cl)cc3)c(=O)n2C1	i	i	i	i	i	i
CC(C)(C)NC(=O)c1cccc(NC(=O)Cc2cccs2)c1	i	i	i	i	i	i
COc1ccc(-c2csc3nc(-c4cccnc4)nc(Cl)c23)cc1OC	i	i	i	58	i	i
Cc1ccc(SC(C)C(=O)Nc2cccc(N(C)S(C)(=O)=O)c2)cc1 (stereo not drawn)	i	75	i	i	nt	i
CCN1/C(=C/c2ccc3cc(C)ccc3[n+]2C)Sc2ccc3sccc3c21	i	i	i	59.8	i	i
CCCc1cc(NCC2CCCO2)n2c(nc3ccccc32)c1C#N (stereo not drawn)	121.5	i	i	i	nt	i
CN(C)/C=C\C(=C/C(=O)C(F)(F)F)Nc1ccccc1Oc1ccccc1	i	i	i	67	i	i
SMILES	Hck-Nef inh	14-3-3 Bad inh	Bim-Mcl-1	Mcl1-Noxa inh	Biofilm kill mix	Mcl1-Bid inh
COc1ccc(CCCc2nnc(SCC(=O)Nc3ccc(OC)cc3)o2)cc1	i	i	i	i	i	i
CCOC(=O)c1nc(-c2ccc(OC)c(OC)c2)no1	i	i	i	i	i	i
CCOC(=O)C1=C(c2ccccc2)NC(N)=NC1c1ccc(OCc2ccc(Cl)cc2)c(OC)c1 (stereo not drawn)	i	93.6	nt	i	i	i
COc1cc(/C=C2\SC(=Nc3c(C)n(C)n(-c4ccccc4)c3=O)NC2=O)ccc1O	i	i	i	50.6	i	i
O=C(c1cc(-c2ccco2)on1)N1CCc2ccccc2C1	i	i	i	69	nt	i
CCOC(=O)c1c(C)oc2ccc(O)c(CN3CCCCC3)c12	i	i	i	i	nt	i
CC(=O)c1sc2nc(CSc3nncn3C)[nH]c(=O)c2c1C	i	i	i	i	i	54
COc1cc(C(=O)Nc2cc(-c3nc4cc(C)ccc4o3)ccc2C)cc(OC)c1OC	i	79	i	i	nt	i
COc1cc(OC)cc(C2=NC3(CCC(C)CC3)NC2=S)c1 (stereo not drawn)	i	i	i	i	i	i
CC1(C)CCCN(C(=O)c2coc(=O)c(Br)c2)C1	i	i	i	79.0	nt	i
CCN1C(=O)/C(=C2\SC(=S)N(CCCOC)C2=O)c2ccccc21	i	i	i	i	nt	i
O=c1c2c3nc4ccccc4nc3n(Cc3ccccc3)c2ncn1Cc1ccco1	i	i	i	73	nt	i
